Numbering of substitutions follows the chain as printed. Activity calls are given as the source filed them. No cut-off for these calls is given here.

Assay [1] concerns the target T1, Retinoic acid receptor RXR-alpha (Homo sapiens) (UniProt P19793).
T1 sequence (whole entry): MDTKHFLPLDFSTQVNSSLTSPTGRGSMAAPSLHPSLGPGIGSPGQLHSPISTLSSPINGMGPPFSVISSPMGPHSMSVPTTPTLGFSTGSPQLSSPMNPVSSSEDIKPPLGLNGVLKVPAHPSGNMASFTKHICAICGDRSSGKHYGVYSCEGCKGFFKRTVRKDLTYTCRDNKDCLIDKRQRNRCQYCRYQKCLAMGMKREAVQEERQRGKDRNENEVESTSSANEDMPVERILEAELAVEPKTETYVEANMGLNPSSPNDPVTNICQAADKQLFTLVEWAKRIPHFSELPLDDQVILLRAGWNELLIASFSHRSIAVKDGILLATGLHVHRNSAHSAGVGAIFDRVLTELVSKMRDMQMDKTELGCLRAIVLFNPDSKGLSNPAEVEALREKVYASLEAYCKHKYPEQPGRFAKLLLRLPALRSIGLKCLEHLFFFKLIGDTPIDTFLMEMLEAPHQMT
Description: Antagonist activity against Myc-tagged RXRalpha ligand binding domain (unknown origin) expressed in human MCF7 cells assessed as inhibition of 9-cis-RA-induced receptor transactivation at 10 uM after 18 hrs by luciferase reporter gene based mammalian one-hybrid assay. In kind it is cell-based. In short, it runs like this: (§1)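 MCF-7 cells co-transfected with pG5-Luc reporter and pBind-RXRα-LBD. […] Read-out was dual-luciferase, with firefly normalized to Renilla for transfection efficiency. Single-concentration tests used 10 μM. Mean ± SD.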

Assay [2] deals with T1, Retinoic acid receptor RXR-alpha (Homo sapiens). Description: Antagonist activity against Myc-tagged RXRalpha ligand binding domain (unknown origin) expressed in human MCF7 cells assessed as inhibition of 9-cis-RA-induced receptor transactivation after 18 hrs by luciferase reporter gene based mammalian one-hybrid assay. In kind it is cell-based. Put shortly: as §1
In general terms: In a reporter assay the amount or activity of a reporter protein is the signal.

The subject of assay [3] is T2, Retinoic acid receptor RXR-alpha (Homo sapiens), P19793 [V298S].
T2 sequence (whole entry): T1 sequence (whole entry) with V298S
Nature of the assay: Antagonist activity against RXRalpha V298S mutant (unknown origin) expressed in human HEK293T cells assessed as inhibition of 9-cis-RA-induced receptor transactivation at 1 uM after 18 hrs by luciferase reporter gene based mammalian one-hybrid assay. In kind it is cell-based. To be noted: HEK-293T. In short, it runs like this:
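The pG5-Luc reporter was cotransfected with pBind-RXRα/V298S (Gal4-fusion construct) into HEK-293T cells. Cells were then exposed to the indicated compounds for 18 h, and luciferase reporter activity was measured.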

Assay [4] relates to T3, Retinoic acid receptor RXR-alpha (Homo sapiens), P19793 [F313A].
T3 sequence (whole entry): T1 sequence (whole entry) with F313A
The note with it: HEK-293T, 1 uM.

Assay [5] concerns T4, Retinoic acid receptor RXR-alpha (Homo sapiens), P19793 [C432W].
T4 sequence (whole entry): T1 sequence (whole entry) with C432W
The note with it: HEK-293T, 1 uM.

The subject of assay [6] is T5, Retinoic acid receptor RXR-alpha (Homo sapiens), P19793 [A272W].
T5 sequence (whole entry): T1 sequence (whole entry) with A272W
To be noted: HEK-293T, 1 uM.

Consider `CCC(Sc1nc2ccccc2s1)C(=O)N/N=C/c1c(O)ccc2ccccc12` (configuration not stated), for which the inhibition result in assay [1] was “Active”. The inhibition entry in assay [2] is “Dose-dependent effect”.
On to `CCCCCOc1cc2c(cc1-c1cc(/C=C/C(=O)O)ccc1O)C(C)(C)CCC2(C)C`, for which the inhibition entry in assay [3] is “Active”.
As for `CCCOc1cc2c(cc1C(=C1CC1)c1ccc(C(=O)O)cc1)C(C)(C)CCC2(C)C`, the inhibition result in assay [4] and in assay [3] was “Active” throughout. Moreover, the inhibition entry in assay [5] and in assay [6] was “inactive” each time.

For the origin of these results see ChEMBL document CHEMBL3352174, “Identification of a New RXRα Antagonist Targeting the Coregulator-Binding Site” (ACS Med Chem Lett, 2014).
